Measurements as given in ChEMBL document CHEMBL1155020, “Trithiocarbonates as a novel class of HDAC inhibitors: SAR studies, isoenzyme selectivity, and pharmacological profiles” (J Med Chem, 2008).
The source made the active and inactive calls. The rule behind the calls is not given here.

Experiments:
[1] = molecular target: T1, Histone deacetylase (Homo sapiens) (UniProt Q13547+O15379+Q9UBN7+Q92769+Q9UQL6+Q8WUI4+Q9BY41+Q96DB2+P56524+Q9UKV0+Q969S8); test: Inhibition of nuclear HDAC isolated from human HeLa cells at 32 uM; assay type: cell-free
[2] = molecular target: T2, Histone deacetylase 1 (Homo sapiens, UniProt Q13547); test: Inhibition of recombinant HDAC1 expressed in HEK293 cells at 32 uM; assay type: cell-based
[3] = molecular target: T3, Protein deacetylase HDAC6 (Homo sapiens) (UniProt Q9UBN7); test: Inhibition of recombinant HDAC6 expressed in HEK293 cells at 32 uM; assay type: cell-based
T3 sequence (whole entry): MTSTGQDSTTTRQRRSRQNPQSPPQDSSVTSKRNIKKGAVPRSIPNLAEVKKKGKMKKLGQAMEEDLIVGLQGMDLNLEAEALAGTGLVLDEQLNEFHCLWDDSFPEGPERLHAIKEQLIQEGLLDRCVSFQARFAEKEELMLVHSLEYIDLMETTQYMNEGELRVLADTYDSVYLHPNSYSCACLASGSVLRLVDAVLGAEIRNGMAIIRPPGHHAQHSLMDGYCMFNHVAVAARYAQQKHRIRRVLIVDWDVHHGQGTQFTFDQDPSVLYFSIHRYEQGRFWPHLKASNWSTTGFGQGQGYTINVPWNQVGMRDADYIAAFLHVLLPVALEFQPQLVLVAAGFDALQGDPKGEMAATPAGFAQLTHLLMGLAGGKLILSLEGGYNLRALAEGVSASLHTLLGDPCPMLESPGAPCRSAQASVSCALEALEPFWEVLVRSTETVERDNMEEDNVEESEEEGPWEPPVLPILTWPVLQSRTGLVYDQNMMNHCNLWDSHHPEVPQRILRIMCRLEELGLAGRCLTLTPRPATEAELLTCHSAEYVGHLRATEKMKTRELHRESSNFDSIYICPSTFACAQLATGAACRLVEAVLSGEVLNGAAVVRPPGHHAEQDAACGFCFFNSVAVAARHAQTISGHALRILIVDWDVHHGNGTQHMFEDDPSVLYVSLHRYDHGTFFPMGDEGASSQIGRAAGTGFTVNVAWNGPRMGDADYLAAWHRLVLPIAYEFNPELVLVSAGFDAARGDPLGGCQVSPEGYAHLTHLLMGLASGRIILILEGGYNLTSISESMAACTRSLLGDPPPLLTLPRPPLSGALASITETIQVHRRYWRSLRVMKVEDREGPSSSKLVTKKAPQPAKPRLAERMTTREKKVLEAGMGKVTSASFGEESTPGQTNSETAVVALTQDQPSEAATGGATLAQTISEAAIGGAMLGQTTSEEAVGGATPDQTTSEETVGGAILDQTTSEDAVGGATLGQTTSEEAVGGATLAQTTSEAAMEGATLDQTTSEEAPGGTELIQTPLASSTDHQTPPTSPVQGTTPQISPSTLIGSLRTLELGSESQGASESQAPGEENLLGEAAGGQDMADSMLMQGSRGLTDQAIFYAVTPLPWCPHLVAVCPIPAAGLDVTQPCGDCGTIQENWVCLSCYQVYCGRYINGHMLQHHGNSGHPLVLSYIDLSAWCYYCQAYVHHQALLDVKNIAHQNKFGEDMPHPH

[4] = molecular target: T1, Histone deacetylase (Homo sapiens); test: Inhibition of HDAC in human HeLa cells at 32 uM; assay type: cell-based
Procedure, shortened: (§1)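 HeLa cells were seeded at 5 × 10^3/well, grown for 24 h, and exposed to compound for 3 h. Cell-permeable Boc-K(Ac)-AMC was added for a further 3 h. Lysis/developer buffer containing trypsin and 10 µM TSA followed, with 3 h incubation. AMC fluorescence was read at ex 355/em 460 nm, and % inhibition was given at the stated concentration.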

[5] = test system: HeLa; test: Cytotoxicity against human HeLa cells at 50 uM after 72 hrs by alamar blue assay; assay type: functional
[6] = molecular target: T2, Histone deacetylase 1; test: Inhibition of recombinant HDAC1 expressed in HEK293 cells; assay type: cell-based
[7] = molecular target: T4, Protein deacetylase HDAC6 (Homo sapiens, UniProt Q9UBN7); test: Inhibition of recombinant HDAC6 expressed in HEK293 cells; assay type: cell-based
T4 sequence (Q9UBN7 whole entry): T3 sequence (whole entry)

[8] = molecular target: Histone deacetylase; test: Inhibition of nuclear HDAC isolated from human HeLa cells; assay type: cell-based
[9] = molecular target: Histone deacetylase; test: Inhibition of HDAC in human HeLa cells; assay type: cell-based
[10] = test system: HeLa; test: Cytotoxicity against human HeLa cells after 72 hrs by alamar blue assay; assay type: functional, cell-based
Procedure, shortened: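 HeLa cells were seeded at densities allowing growth through 72 h of compound exposure at 37 °C, 5% CO2. Viability was read by Alamar Blue (resazurin) reduction. Replicate assays were averaged, and IC50 was taken from concentration-effect curves.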

[11] = molecular target: Histone deacetylase; test: Inhibition of HDAC in human HeLa cells assessed as induction of histone H3 hyperacetylation after 24 hrs; assay type: cell-based
[12] = molecular target: T1, Histone deacetylase (Homo sapiens); test: Inhibition of HDAC in human RKO cells assessed as induction of histone H3 serine 10 phosphorylation at 1 to 10 uM after 24 hrs by Western blotting; assay type: cell-based
Procedure, shortened: (§2)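 RKO cells were treated for 24 h with compound at 1, 3 and 10 µM. Lysates were run on SDS-PAGE and Western blots probed for histone H3 S10 phosphorylation and histone H3 K1-20 acetylation, with β-actin reprobe as control.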

[13] = molecular target: T1, Histone deacetylase (Homo sapiens); test: Inhibition of HDAC in human RKO cells assessed as induction of histone H3 lysine 1 to 20 hyperacetylation at 1 to 10 uM after 24 hrs by Western blotting; assay type: cell-based; procedure, shortened: as §2
[14] = test system: RKO; test: Induction of apoptosis in human RKO cells at 10 uM after 24 hrs by flow cytometry
[15] = molecular target: T1, Histone deacetylase (Homo sapiens); test: Inhibition of HDAC in human HeLa cells assessed as induction of p21waf1 at 50 uM after 24 hrs by Western blotting; assay type: cell-based
Procedure, shortened: (§3)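 HeLa cells were treated with compound at 5 and 50 µM for 24 h, then lysed in Tris pH 8 RIPA-type buffer. Equal protein amounts were separated by SDS-PAGE and blotted to PVDF. Blots were probed for acetylated histone H3 K1-20 and p21waf1, then reprobed for β-actin as loading control.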

[16] = molecular target: T1, Histone deacetylase (Homo sapiens); test: Inhibition of HDAC in human HeLa cells assessed as induction of histone H3 hyperacetylation at 50 uM after 24 hrs by Western blotting; assay type: cell-based; procedure, shortened: as §3
[17] = molecular target: T1, Histone deacetylase (Homo sapiens); test: Inhibition of HDAC in human HeLa cells at 50 uM; assay type: cell-based; procedure, shortened: as §1
[18] = test system: RKO; test: Cytotoxicity against arrested non proliferative human RKO cells after 24 hrs; assay type: functional, cell-based; details: in the assay text read “after 72 hrs” for “after 24 hrs”
Procedure, shortened: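 Alamar Blue (resazurin) read-out of metabolic activity. RKO p21waf1 transfectant cells were arrested by inducing p21waf1 with 10 µM ponasterone A for 24 h, then seeded at 2 × 10^4 cells/well and treated with compound. IC50 was taken from the concentration-effect curve.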

[19] = test system: RKO; test: Induction of apoptosis in human RKO cells assessed as accumulation at subG1 phase by flow cytometry; assay type: functional, cell-based
Procedure, shortened: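 RKO cells were seeded at 5 × 10^5 per 10 cm dish and grown for 24 h in log phase. They were then exposed to compound at 1 and 10 µM for 24 h. Flow cytometry assigned cells to subG1 (apoptosis), G1 (2N), S and G2/M (4N).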

[20] = molecular target: T1, Histone deacetylase (Homo sapiens); test: Inhibition of nuclear HDAC isolated from human HeLa cells at 30 uM; assay type: cell-free
[21] = molecular target: T4, Protein deacetylase HDAC6; test: Inhibition of recombinant HDAC6 expressed in HEK293 cells using variable substrate concentration by Lineweaver-Burke plot; assay type: cell-based
Procedure, shortened: (§4)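 Inhibitor was used at 1/4, 1/2, 1, 2 and 4 times the IC50-derived concentration. Ki was obtained from Lineweaver-Burk plots, with y-axis intersection indicating substrate competition.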

[22] = molecular target: T2, Histone deacetylase 1; test: Inhibition of recombinant HDAC1 expressed in HEK293 cells at 30 uM; assay type: cell-based
[23] = molecular target: T3, Protein deacetylase HDAC6 (Homo sapiens); test: Inhibition of HDAC6 in human A549 NSCLC cells assessed as induction of alpha-tubulin hyperacetylation at 10 uM after 24 hrs by Western blotting; assay type: cell-based
Procedure, shortened: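 A549 NSCLC cells were exposed to compound for 24 h and lysed. Western blots were probed for acetylated α-tubulin and acetylated histone H3 K1-20, then reprobed with histone H3 and α-tubulin antibodies as controls.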

[24] = molecular target: T2, Histone deacetylase 1; test: Inhibition of recombinant HDAC1 expressed in HEK293 cells using variable substrate concentration by Lineweaver-Burke plot; assay type: cell-based; procedure, shortened: as §4

T2 sequence (Q13547 whole entry): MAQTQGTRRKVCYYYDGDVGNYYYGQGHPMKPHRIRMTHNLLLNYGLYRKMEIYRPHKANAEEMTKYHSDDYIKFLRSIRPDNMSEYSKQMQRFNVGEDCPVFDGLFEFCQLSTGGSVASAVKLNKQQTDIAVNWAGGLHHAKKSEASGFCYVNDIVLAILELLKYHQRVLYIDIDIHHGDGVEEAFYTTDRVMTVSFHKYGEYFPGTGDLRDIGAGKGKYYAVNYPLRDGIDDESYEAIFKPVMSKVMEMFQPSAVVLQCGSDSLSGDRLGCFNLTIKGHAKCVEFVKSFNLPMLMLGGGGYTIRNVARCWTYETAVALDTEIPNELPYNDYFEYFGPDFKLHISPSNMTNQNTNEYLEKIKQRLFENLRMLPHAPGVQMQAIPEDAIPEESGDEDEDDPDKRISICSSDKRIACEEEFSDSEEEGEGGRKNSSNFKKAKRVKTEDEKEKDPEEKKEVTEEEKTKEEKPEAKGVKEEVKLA

Compound | IC50 [6] [nM] | IC50 [7] [nM] | IC50 [8] [nM] | IC50 [9] [nM] | IC50 [10] [nM] | other results
COc1ccc(C(=O)CSC(=S)N2CCOCC2)cc1 |  |  |  |  |  | inhibition [1]: 2%; inhibition [2]: 0%; inhibition [3]: -2%; inhibition [4]: 0%
CCSC(=S)NCC(=O)c1ccc(OC)cc1 |  |  |  |  |  | inhibition [1]: -3%; inhibition [3]: -8%; inhibition at 50 µM [5]: 26%
CCOC(=S)SCC(=O)c1ccc(NC(C)=O)cc1 | 536 | 90 | 386 | 26200 | 3610 | EC50 [11]: 2900 nM; Activity [12]: Active; Activity [13]: Active; Activity [14]: Active
CCSC(=S)SCC(=O)c1cccc(S(=O)(=O)Nc2ccc3c(c2)OCO3)c1 | 501 | 431 | 14 | 1860 | 9180 | Activity [15]: Active; Activity [16]: Active
CCSC(=S)OCC(=O)c1ccc(OC)cc1 |  |  |  |  | 2990 | inhibition [1]: 16%; inhibition [2]: 6%; inhibition [3]: 16%; inhibition [17]: 28%
CCSC(=S)SCC(=O)c1ccc(-c2ccc(CNc3cnc4ccccc4c3)cn2)s1 | 555 | 438 | 8 | 683 | 2700 | EC50 [11]: 4800 nM; Activity [14]: Active
CCSC(=S)SCC(=O)c1cccc(S(=O)(=O)N(C)c2ccc(OC)cc2)c1 | 5330 | 2040 | 110 |  |  | inhibition at 50 µM [5]: 43%
CCSC(=S)SCC(=O)c1ccc(C)cc1 | 6990 | 1250 | 375 | 81200 |  | EC50 [11]: 4800 nM; Activity [18]: Active; Activity [19]: Active; Activity [14]: Active
CCCC(=S)SCC(=O)c1ccc(OC)cc1 | 422 | 110 | 123 | 3410 | 5710 | 
CCSC(=S)SCC(=O)c1cccc(S(=O)(=O)Nc2cccc(C(N)=O)c2)c1 | 1560 | 181 | 97 | 1150 | 7740 | 
CCSC(=S)SCC(=O)c1ccc(CC(=O)NCc2ccccc2)s1 | 762 | 250 | 38 | 9840 | 710 | EC50 [11]: 2400 nM; Activity [12]: Active; Activity [13]: Active
CCSC(=S)SCC(=O)c1ccc(CCNC(C)=O)cc1 | 607 | 102 | 587 | 1480 | 12800 | 
CCNC(=S)NCC(=O)c1ccc(OC)cc1 |  |  |  |  | 5810 | inhibition [20]: -6%
CCSC(=S)SCC(=O)c1ccc(CC(=O)Nc2ccc(OC)cc2)s1 | 251 | 116 | 10 | 7530 | 6610 | EC50 [11]: 760 nM
CCSC(=S)SCC(=O)c1ccc(CC(=O)NCc2ccc(OC)cc2)s1 | 887 | 175 | 26 | 600 | 1450 | 
CCSC(=S)SCC(=O)c1ccc(CNC(C)=O)cc1 | 7120 | 346 | 719 | 2070 | 17900 | 
CCSC(=S)SCC(=O)c1ccn(S(=O)(=O)c2ccccc2)c1 |  |  |  |  |  | Ki [21]: 140 nM
CCSC(=S)SCC(=O)c1ccc(C(=O)Nc2ccc(Cl)cc2)cc1 |  | 1450 | 79 |  |  | inhibition at 50 µM [5]: 0%; inhibition [22]: 1%
CCSC(=S)SCC(=O)c1ccc(CNC(=O)c2ccccc2)cc1 | 523 | 301 | 46 | 632 | 12700 | 
CCSC(=S)SCC(=O)c1cccc(NC(=O)c2ccccc2)c1 | 1220 | 65 | 120 | 964 | 8230 | Ki [21]: 110 nM; Activity [23]: Active
CCSC(=S)SCC(=O)c1ccc(NC(=O)c2cnc3ccccc3c2)cc1 | 980 | 119 | 66 | 748 | 50000 | 
CCSC(=S)SCC(=O)c1ccc(CC(=O)NCCOc2ccccc2)s1 | 385 | 204 | 18 | 624 | 5780 | Ki [24]: 460 nM
CCSC(=S)SCC(=O)c1ccc(C(=O)N[C@@H](C)c2ccccc2)s1 | 497 | 135 | 49 | 1030 | 15800 | 
